Data: article PMC5743405 (International Journal of Oncology, 2017)
“And” between values parts separate entries of the source, which are not always exact repeats. Equal values may be shown once. “Also recorded” adds a separate entry of the source. Read-outs that look alike come from different tables or passages of the source.

Columns and labels:
ADRB1 = test: PathHunter β-arrestin; assay type: cell-based; conditions: 6 μM
Method in brief: (§1)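 β-Arrestin recruitment assay: the enzyme acceptor is fused to β-arrestin and the ED fragment to the GPCR. Recruitment restores β-galactosidase, read by chemiluminescence. % activity = 100% × (test − vehicle)/(max control ligand − vehicle). % inhibition = 100% × (1 − (test − vehicle)/(EC80 control − vehicle)). An agonist hit needs >30% activity and RLU > baseline + 3×SD. An antagonist hit needs >35% inhibition and RLU < EC80 RLU − 3×SD.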

AGTR1 = test: PathHunter β-arrestin; assay type: cell-based; conditions: agonist mode, 6 μM
Method in brief: as §1

BDKRB2 = test: PathHunter β-arrestin; assay type: cell-based; conditions: antagonist mode, 6 μM
Method in brief: as §1

C3AR1 = test: PathHunter β-arrestin; assay type: cell-based; conditions: antagonist mode, 6 μM
Method in brief: as §1

CCKBR = test: PathHunter β-arrestin; assay type: cell-based; conditions: antagonist mode, 6 μM
Method in brief: as §1

CNR1 = test: PathHunter β-arrestin; assay type: cell-based; conditions: antagonist mode, 6 μM
Method in brief: (§2)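 Engineered cells express the receptor fused to one β-galactosidase fragment (ED) and β-arrestin fused to the complementing fragment (EA). Receptor activation recruits β-arrestin, which restores enzyme activity, and this is read by chemiluminescence (RLU). Agonist % activity is 100% × (test − vehicle)/(maximal control ligand − vehicle). Antagonist mode is challenged with an EC80 control agonist, and % inhibition is 100% × (1 − (test − vehicle)/(EC80 − vehicle)). Hits require >30% activity or >35% inhibition, plus a 3×SD RLU margin.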

CX3CR1 = test: PathHunter β-arrestin; assay type: cell-based; conditions: 6 μM
Method in brief: as §2

CXCR2 = test: PathHunter β-arrestin; assay type: cell-based; conditions: 6 μM
Method in brief: as §2

CXCR3 = test: PathHunter β-arrestin; assay type: cell-based; conditions: 6 μM
Method in brief: as §2

EDG6 = test: PathHunter β-arrestin; assay type: cell-based; conditions: 6 μM
Method in brief: as §2

GLP2R = test: PathHunter β-arrestin; assay type: cell-based; conditions: agonist mode, 6 μM
Method in brief: (§3)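 Vendor-run (DiscoveRx) PathHunter enzyme fragment complementation. β-Arrestin carries the EA fragment and the receptor carries ED; recruitment restores β-gal activity, read by chemiluminescence (RLU). Agonist % activity = vehicle-subtracted RLU relative to max control ligand (gpcrMAX) or to vehicle (orphanMAX). Antagonist % inhibition = 100% × (1 − vehicle-subtracted sample RLU / vehicle-subtracted EC80 agonist control RLU).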

HTR1A = test: PathHunter β-arrestin; assay type: cell-based; conditions: antagonist mode, 6 μM
Method in brief: as §3

HTR1F = test: PathHunter β-arrestin; assay type: cell-based; conditions: 6 μM
Method in brief: as §3

MRGPRX1 = test: PathHunter β-arrestin; assay type: cell-based; conditions: 6 μM
Method in brief: as §3

NPBWR1 = test: PathHunter β-arrestin; assay type: cell-based; conditions: agonist mode, 6 μM
Method in brief: as §3

NPY2R = test: PathHunter β-arrestin; assay type: cell-based; conditions: antagonist mode, 6 μM
Method in brief: as §3

OPRM1 = test: PathHunter β-arrestin; assay type: cell-based; conditions: 6 μM
Method in brief: (§4)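 β-Arrestin recruitment to GPCR read by β-galactosidase fragment complementation and chemiluminescence. Agonist: % = 100 × (test − vehicle)/(max control ligand − vehicle), hit at >30% and RLU > baseline + 3 SD. Antagonist, against EC80 agonist: % inhibition = 100 × (1 − (test − vehicle)/(EC80 − vehicle)), hit at >35% and RLU < EC80 − 3 SD.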

PRLHR = test: PathHunter β-arrestin; assay type: cell-based; conditions: antagonist mode, 6 μM
PROKR1 = test: PathHunter β-arrestin; assay type: cell-based; conditions: 6 μM
Method in brief: as §4

PROKR2 = test: PathHunter β-arrestin; assay type: cell-based; conditions: antagonist mode, 6 μM
UTR2 = test: PathHunter β-arrestin; assay type: cell-based; conditions: 6 μM
Method in brief: as §4

nuclear receptor [1] = test: PathHunter NHR assays, nhrMAX panel, agonist mode; assay type: cell-based; conditions: summary of Table IV
Method in brief: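 Enzyme fragment complementation: a ligand-activated NHR moves to the nucleus and recruits a steroid receptor co-activator peptide fusion, restoring β-galactosidase, read by chemiluminescence. Agonist interaction measured over 6 h. Hit requires >30% activity and mean RLU above baseline RLU + 3 × baseline SD.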

nuclear receptor [2] = test: PathHunter NHR assays, nhrMAX panel, antagonist mode; assay type: cell-based; conditions: summary of Table IV
Method in brief: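 Enzyme fragment complementation: NHR nuclear recruitment of a co-activator peptide fusion restores β-galactosidase, read by chemiluminescence. Test compound preincubated 1 h before agonist challenge. % inhibition = 100 × (1 − (test − vehicle RLU)/(EC80 control − vehicle RLU)). Hit requires >35% inhibition and mean RLU below EC80 RLU − 3 × EC80 SD.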

MUC5B = test: TriCEPS ligand-receptor capture; assay type: binding, human; conditions: 10 μg/ml PRP-1
TLR1 = test: western blot, JJ012 cells; assay type: cell-based, human; conditions: vs untreated control, overnight incubation
Method in brief: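 JJ012 cells seeded at 1×10^6 cells/ml in 6-well clusters and incubated overnight at 37°C, 5% CO2 with or without test compound. Lysed with protease inhibitor (1:100) and centrifuged at 15,000 × g, 4°C. Protein loaded at 20 μg/lane with reducing agent, run on polyacrylamide gel, transferred to PVDF, probed with rabbit anti-TLR primaries and HRP-linked secondaries.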

TLR9 = test: western blot, JJ012 cells; assay type: cell-based, human; conditions: vs untreated control, overnight incubation
TLR2 = test: RT2 qPCR primer assay, JJ012 cells; assay type: cell-based, human; conditions: 1 μg/ml PRP-1
Method in brief: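 RNA was extracted, checked by spectrophotometry and reverse-transcribed. Custom RT2 SYBR-Green primer assays were run on three samples in technical triplicate. Ct was normalised to mean GAPDH/ACTB, ΔΔCt taken versus control, and fold change = 2^−ΔΔCt.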

[3] = test system: chondrosarcoma cell growth; conditions: cited from earlier work

Proline rich polypeptide 1 [PRP-1]
% Activity (ADRB1; agonist mode): 1%
% Inhibition (ADRB1; antagonist mode): −5%
% Activity (AGTR1): 2%
% Inhibition (BDKRB2): 5%
% Inhibition (C3AR1): −2%
% Inhibition (CCKBR): −3%
% Inhibition (CNR1): 2%
% Activity (CX3CR1; agonist mode): 1%
% Inhibition (CX3CR1; antagonist mode): 2%
% Activity (CXCR2; agonist mode): 1%
% Inhibition (CXCR2; antagonist mode): −3%
% Activity (CXCR3; agonist mode): 1%
% Inhibition (CXCR3; antagonist mode): −1%
% Activity (EDG6; agonist mode): −2%
% Inhibition (EDG6; antagonist mode): 4%
% Activity (GLP2R): 1%
% Inhibition (HTR1A): −5%
% Activity (HTR1F; agonist mode): 2%
% Inhibition (HTR1F; antagonist mode): 2%
% Activity (MRGPRX1; agonist mode): 1%
% Inhibition (MRGPRX1; antagonist mode): −2%
% Activity (NPBWR1): 3%
% Inhibition (NPY2R): −2%
% Activity (OPRM1; agonist mode): 1%
% Inhibition (OPRM1; antagonist mode): −2%
% Inhibition (PRLHR): −3%
% Activity (PROKR1; agonist mode): 2%
% Inhibition (PROKR1; antagonist mode): −2%
% Inhibition (PROKR2): 8%
% Activity (UTR2; agonist mode): 3%
% Inhibition (UTR2; antagonist mode): −7%
nuclear receptor agonism (nuclear receptor [1]): neither that this peptide was agonist for orphan receptors (Table III) or agonist/antagonist for nuclear receptor
nuclear receptor antagonism (nuclear receptor [2]): neither that this peptide was agonist for orphan receptors (Table III) or agonist/antagonist for nuclear receptor
binding partner detection (MUC5B): detected MUC5B as binding partner with 10 μg/ml PRP-1 treatment
protein expression (TLR1): strong upregulation; also recorded: upregulated protein expression of TLR1 and TLR2 in dose-dependent manner
protein expression (TLR9): no indication of PRP-1 effect
fold upregulation (∆∆Ct) (TLR2; P<0.0001, 2^−∆∆Ct, normalized to GAPDH, ACTB): 5.26 fold and > 5 fold
gene expression (TLR2; heat map, vs nontreated control, technical triplicates): high expression
inhibition of chondrosarcoma cell growth ([3]; ref [4],[5]): 80–90%
inhibition of chondrosarcoma cell growth ([3]; ref [4],[6]): > 80%
